SMILES strings stand for the structures.

For experiment [1], the system named is THP-1. The experiment in a line: Cytotoxicity against human THP1 cells assessed as cell growth inhibition at 50 uM after 48 hrs by sulphorhodamine B assay. The format is functional. Conditions: THP-1, 48 h, read-out: GI. In short, it runs like this: (§1)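 Single-concentration screen of analogs at 50 µM for 48 h on overnight-adhered cells maintained in RPMI-1640/10% FBS at 37 °C, 5% CO2. Cells were fixed with ice-cold TCA (60 min) and stained 30 min with 0.4% SRB in 1% acetic acid. Bound dye was dissolved in 10 mM Tris and OD read at 570 nm, expressed as % growth inhibition.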
In general terms: The SRB assay estimates cell density from bound dye.

Experiment [2] relates to HCT-116. The experiment in a line: Cytotoxicity against human HCT116 cells assessed as cell growth inhibition at 50 uM after 48 hrs by sulphorhodamine B assay. The format is functional. Conditions: HCT-116, 48 h, read-out: GI. The gist of the method: as §1
For experiment [3], the system named is PC-3. The experiment in a line: Cytotoxicity against human PC3 cells assessed as cell growth inhibition at 50 uM after 48 hrs by sulphorhodamine B assay. The format is functional. Conditions: PC-3, 48 h, read-out: GI. The gist of the method:
as §1

Experiment [4] concerns A549. Nature of the experiment: Cytotoxicity against human A549 cells assessed as cell growth inhibition at 50 uM after 48 hrs by sulphorhodamine B assay. The format is functional. Conditions: A549, 48 h, read-out: GI. The gist of the method: as §1
The subject of experiment [5] is THP-1. Nature of the experiment: Cytotoxicity against human THP1 cells assessed as cell growth inhibition after 48 hrs by sulphorhodamine B assay. The format is functional, cell-based. The note with it: THP-1, 48 h. In short, it runs like this:
(§2)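 Cells grown in RPMI-1640 with 10% FBS and penicillin/streptomycin at 37 °C under 5% CO2, then allowed to adhere overnight. Only analogs giving >50% inhibition at 50 µM were retested at 10–100 µM for 48 h. Cells were fixed with cold TCA and stained with 0.4% SRB in 1% acetic acid. Dye was solubilised in 10 mM Tris and read at 570 nm to give IC50.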

Experiment [6] has as its system HCT-116. The experiment in a line: Cytotoxicity against human HCT116 cells assessed as cell growth inhibition after 48 hrs by sulphorhodamine B assay. The format is functional, cell-based. The note with it: HCT-116, 48 h. In short, it runs like this:
as §2

Experiment [7] relates to A549. The experiment in a line: Cytotoxicity against human A549 cells assessed as cell growth inhibition after 48 hrs by sulphorhodamine B assay. The format is functional, cell-based. Conditions: A549, 48 h. In short, it runs like this: as §2
Experiment [8] concerns PC-3. Nature of the experiment: Cytotoxicity against human PC3 cells assessed as cell growth inhibition after 48 hrs by sulphorhodamine B assay. The format is functional, cell-based. The note with it: PC-3, 48 h. The gist of the method: as §2
For experiment [9], the system named is PC-3. Nature of the experiment: Ratio of ludartin IC50 to compound IC50 for human PC3 cells. The format is functional.
For experiment [10], the system named is A549. The experiment in a line: Ratio of ludartin IC50 to compound IC50 for human A549 cells. The format is functional.

On to `CNC[C@@H]1C(=O)O[C@H]2[C@H]1CCC(C)=C1C[C@H]3O[C@@]3(C)[C@@H]12`, for which the inhibition of growth at 50 µM was found to be 25% in [1], 16% in experiment [2], 12% in experiment [3] and 10% in experiment [4].

Turning to `CCNC[C@@H]1C(=O)O[C@H]2[C@H]1CCC(C)=C1C[C@H]3O[C@@]3(C)[C@@H]12`, the inhibition of growth at 50 µM came to 68% in [1], 36% in experiment [2], 43% in [3] and 20% in [4]. Further, the IC50 in [5] was found to be 29 µM.

As for `CCCNC[C@@H]1C(=O)O[C@H]2[C@H]1CCC(C)=C1C[C@H]3O[C@@]3(C)[C@@H]12`, the inhibition of growth at 50 µM in experiment [1] came to 23%; in experiment [2], 2%; in experiment [3], 17%; in experiment [4], 39%.

Consider `CCCCNC[C@@H]1C(=O)O[C@H]2[C@H]1CCC(C)=C1C[C@H]3O[C@@]3(C)[C@@H]12`, for which the inhibition of growth at 50 µM in [1] is 28%; in experiment [2], 4%; in [3] it was 14%; in experiment [4], 0%.

With `CCN(CC)C[C@@H]1C(=O)O[C@H]2[C@H]1CCC(C)=C1C[C@H]3O[C@@]3(C)[C@@H]12`, the IC50 in experiment [6] was found to be 3.7 µM; in experiment [7], 22 µM; in experiment [8] it was 32 µM; in [5], 3.5 µM. Further, the inhibition of growth at 50 µM amounted to 98% in experiment [1], 95% in [2], 56% in [3] and 73% in experiment [4].

`C=CCNC[C@@H]1C(=O)O[C@H]2[C@H]1CCC(C)=C1C[C@H]3O[C@@]3(C)[C@@H]12`: the inhibition of growth at 50 µM came to 39% in [1], 28% in experiment [2], 16% in experiment [3] and 0% in experiment [4].

On to `C#CCNC[C@@H]1C(=O)O[C@H]2[C@H]1CCC(C)=C1C[C@H]3O[C@@]3(C)[C@@H]12`, for which the inhibition of growth at 50 µM in [1] is 40%; in experiment [2], 4%; in experiment [3], 33%; in experiment [4], 36%.

For the molecule `CC1=C2C[C@H]3O[C@@]3(C)[C@@H]2[C@H]2OC(=O)[C@@H](CN3CCCC3)[C@@H]2CC1`, the inhibition of growth at 50 µM was 67% in experiment [1], 15% in [2], 11% in experiment [3] and 0% in experiment [4]. Further, the IC50 in [5] stood at 26 µM.

Take `CC1=C2C[C@H]3O[C@@]3(C)[C@@H]2[C@H]2OC(=O)[C@@H](CN3CCCCC3)[C@@H]2CC1`: the IC50 in experiment [6] was 4 µM; in experiment [7] it was 17 µM; in [8] it was 23 µM; in experiment [5] it was 3.9 µM. Moreover, the inhibition of growth at 50 µM is 93% in experiment [1], 90% in [2], 85% in experiment [3] and 87% in experiment [4].

Turning to `CC1=C2C[C@H]3O[C@@]3(C)[C@@H]2[C@H]2OC(=O)[C@@H](CN3CCOCC3)[C@@H]2CC1`, the inhibition of growth at 50 µM in experiment [1] was 97%; in [2] it was 58%; in experiment [3], 59%; in experiment [4] it was 42%. The concentration for half-maximal inhibition (IC50) in [5] came out at 2.8 µM.

Take `CC1=C2C[C@H]3O[C@@]3(C)[C@@H]2[C@H]2OC(=O)[C@@H](CNCc3ccc(F)cc3)[C@@H]2CC1`: the inhibition of growth at 50 µM came out at 26% in experiment [1], 0% in experiment [2], 64% in experiment [3] and 16% in experiment [4].

For `CC1=C2C[C@H]3O[C@@]3(C)[C@@H]2[C@H]2OC(=O)[C@@H](Cn3ccnc3)[C@@H]2CC1`, the inhibition of growth at 50 µM was determined as 36% in [1], 42% in experiment [2], 53% in experiment [3] and 0% in experiment [4].

With `CC1=C2C[C@H]3O[C@@]3(C)[C@@H]2[C@H]2OC(=O)[C@@H](Cn3cnc([N+](=O)[O-])c3)[C@@H]2CC1`, the inhibition of growth at 50 µM in [1] was determined as 32%; in experiment [2] it was 30%; in [3], 15%; in [4], 0%.

Consider `CC1=C2C[C@H]3O[C@@]3(C)[C@@H]2[C@H]2OC(=O)[C@@H](Cn3cncn3)[C@@H]2CC1`, for which the half-maximal inhibitory concentration (IC50) in experiment [6] was 20 µM; in experiment [7], 32 µM; in experiment [8], 35 µM; in experiment [5] it was 15 µM. The inhibition of growth at 50 µM is 83% in experiment [1], 70% in experiment [2], 66% in [3] and 69% in experiment [4].

In the case of `CC1=C2C[C@H]3O[C@@]3(C)[C@@H]2[C@H]2OC(=O)[C@@H](Cn3nc4ccccc4n3)[C@@H]2CC1`, the inhibition of growth at 50 µM in [1] was 15%; in experiment [2], 13%; in experiment [3], 40%; in experiment [4], 25%.

Regarding `CC1=C2C[C@H]3O[C@@]3(C)[C@@H]2[C@H]2OC(=O)[C@@H](Cn3ncc4ccc([N+](=O)[O-])cc43)[C@@H]2CC1`, the IC50 in experiment [6] was determined as 17 µM; in experiment [7], 35 µM; in [8], 2.2 µM; in experiment [5] it was 29 µM. The inhibition of growth at 50 µM in experiment [1] was found to be 63%; in [2] it was 86%; in experiment [3] it was 99%; in experiment [4], 84%. Besides, the “Ratio IC50” value in [9] is reported as 3.

Consider `CC1=C2C[C@H]3O[C@@]3(C)[C@@H]2[C@H]2OC(=O)[C@@H](Cn3ncc4cc([N+](=O)[O-])ccc43)[C@@H]2CC1`, for which the 50% inhibitory concentration (IC50) in experiment [6] came out at 40 µM; in [7], 2.6 µM; in experiment [8] it was 34 µM; in experiment [5], 31 µM. Further, the inhibition of growth at 50 µM was 72% in experiment [1], 57% in [2], 52% in experiment [3] and 99% in experiment [4]. Besides, the “Ratio IC50” value in experiment [10] was 3.

Turning to `C=C1C(=O)O[C@H]2[C@H]1CCC(C)=C1C[C@H]3O[C@@]3(C)[C@@H]12` [LUDARTIN], the concentration for half-maximal inhibition (IC50) is 6.9 µM in [6], 7.4 µM in experiment [7], 7.5 µM in experiment [8] and 3.1 µM in [5]. The inhibition of growth at 50 µM was determined as 98% in [1], 97% in experiment [2], 97% in [3] and 97% in [4].

The IC50 is the midpoint of a concentration-inhibition curve.

Source of the values: ChEMBL document CHEMBL2417520, “Synthesis and biological evaluation of amino analogs of Ludartin: potent and selective cytotoxic agents” (Bioorg Med Chem Lett, 2013).
